Bioassay records: PubChem BioAssay, several laboratories
Hits are enriched below; roughly 3.5% of the tested compounds scored in any of these assays.
STAT3 act – IL-6 driven STAT3 reporter potentiators, primary screen, U3A cells, luciferase, luminescence, MLSCN library; activation (% of control), % at 5.6 µM; IL-6 STAT3-luciferase reporter; 100% = signal with IL-6 EC80 alone; 190,000 tested, 0.91% active;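 active means activation above the screen-wide mean of compound activation plus 3 SD, cut at about 130% in these data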
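Material: STAT1-lacking human U3A cells, STAT3 luciferase reporter | Benchmarks: IL-6-only wells as 100% reference | Probe or stimulus: IL-6 (33 ng/mL) | Timing: Compound 1 h, then IL-6 6 h at 37 °C | Detection: Luminescence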
KLK5 inh – human KLK5 protease inhibitors, primary screen, biochemical, 1536-well; inhibition, % at 5 µM; 210,000 tested, 0.59% active; recombinant hK5, fluorogenic AMC substrate cleavage; Kallikrein-5 (Homo sapiens), Q9Y337;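 active means inhibition of 40% or more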
Target sequence (Q9Y337 67-293 limits assumed): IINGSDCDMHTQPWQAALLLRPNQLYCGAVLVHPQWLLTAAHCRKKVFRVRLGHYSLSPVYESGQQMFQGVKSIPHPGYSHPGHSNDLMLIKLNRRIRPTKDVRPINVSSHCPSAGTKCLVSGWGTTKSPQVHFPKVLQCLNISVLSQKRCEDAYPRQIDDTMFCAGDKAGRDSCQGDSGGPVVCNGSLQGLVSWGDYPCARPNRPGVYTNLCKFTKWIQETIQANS
FXIIa inh 1536 – human FXIIa protease inhibitors, primary screen, biochemical, 1536-well. purified FXIIa, Boc-QGR-AMC fluorogenic substrate, 2 h. Coagulation factor XII (Homo sapiens), P00748. inhibition, % at 5 µM. 220,000 tested, 0.3% active; in the data active means inhibition above about 40%
AHR act – AHR activators, primary screen, cell-based, luminescence, luciferase reporter, human. AHR-responsive luciferase reporter cells. activation, % at 5 µM. 320,000 tested, 2.5% active; in the data active means activation above about 47%
thrombin 1536 – human alpha-thrombin inhibitors, primary screen, counter-screen for coagulation protease inhibitor project, biochemical, 1536-well, fluorogenic AMC substrate | inhibition, % at 5 µM | AID 1046, 2008 | Boc-VPR-AMC fluorogenic substrate cleavage | 220,000 tested, 0.26% active;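 active means inhibition at or above 40%; inactive means inhibition below 40%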
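Assay system: human alpha-thrombin enzyme. Reagent: Boc-VPR-AMC substrate, 15 µM final. Compound dosing: one concentration per compound, 5 µM, with 0.2% DMSO. Incubation: room-temperature reaction. Technique: AMC fluorescence, 355/460 nm. Measure: % inhibition relative to enzyme controls and enzyme-free blanks.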
FXIa inh 1536 – human FXIa protease inhibitors, primary screen, biochemical, 1536-well | 220,000 tested, 0.14% active | purified FXIa, Boc-Glu-Ala-Arg-AMC fluorogenic substrate | Coagulation factor XI (Homo sapiens), P03951 | AID 798, 2007 | inhibition, % at 5 µM;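 active means inhibition of at least 40%; inactive means inhibition below 40%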;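 further: fluorescence of freed AMC excited at 355 nm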
AHR act cf – AHR activators, confirmation, cell-based, luminescence, luciferase reporter, human; AID 2845, 2010; shares compounds with AHR act; human cells, AHR-responsive luciferase reporter; activation, % at 9 µM; 2,300 tested, 87% active; in the data active means activation above about 49%;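 further: HepG2 hepatoma cells carrying a DRE-driven firefly luciferase reporter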
PXR act counter – human PXR activators, counter-screen for AHR activator project, cell-based, luciferase luminescence; shares compounds with AHR act; activation, % at 11.6 µM; cell-based PXR reporter; 2,300 tested, 88% active; in the data active means activation above about 11%;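 further: human hepatoma DPX-2 cells expressing full-length human PXR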
Target sequence (O75469 whole entry, looked up): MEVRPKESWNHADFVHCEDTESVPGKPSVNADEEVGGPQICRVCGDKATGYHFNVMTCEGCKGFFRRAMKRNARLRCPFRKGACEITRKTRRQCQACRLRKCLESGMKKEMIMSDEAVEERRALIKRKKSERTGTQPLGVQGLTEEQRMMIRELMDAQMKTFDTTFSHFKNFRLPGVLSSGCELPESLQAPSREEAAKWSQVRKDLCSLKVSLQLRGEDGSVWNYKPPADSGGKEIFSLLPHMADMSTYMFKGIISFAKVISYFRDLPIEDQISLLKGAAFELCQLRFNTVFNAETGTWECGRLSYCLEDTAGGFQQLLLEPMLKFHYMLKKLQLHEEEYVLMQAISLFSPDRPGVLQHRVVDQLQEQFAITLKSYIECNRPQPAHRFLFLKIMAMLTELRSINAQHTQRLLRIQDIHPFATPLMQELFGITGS
Large screens that a line does not name were inactive (follow-up assays come after a bar, where shown).

COc1ccc(S(=O)(=O)NNC(=O)c2cc3c4ccccc4n(C)c3s2)cc1	AHR act 110 | AHR act cf 98 | PXR act counter 246
CCCCn1c(O)c(N=Nc2ccccn2)c2ccccc21	none
COc1ccc(OCC(=O)Nc2nc3c(s2)CCCC3)cc1	none (no result: STAT3 act, KLK5 inh, FXIIa inh 1536, thrombin 1536, FXIa inh 1536)
CCC(=O)Nc1cc(OC)c(NC(=O)c2ccccc2)cc1OC	AHR act 82 | AHR act cf 109
CC(C)(C)NC(=S)N/N=C/c1c(Cl)cccc1Cl	AHR act 103 (no result: STAT3 act) | AHR act cf inactive | PXR act counter 131
COc1cc2[nH]c(-c3ccc(C)cc3)cc(=O)c2cc1OC	AHR act 134 | AHR act cf 78 | PXR act counter 13
COc1ccc(OCCSc2nnc(-c3ccc(OC)cc3)n2N)cc1	none
Nc1nc(NCCCN2CCOCC2)nc(Nc2ccc(F)cc2)c1[N+](=O)[O-]	AHR act 83 | AHR act cf inactive | PXR act counter 29
COc1ccc(C)cc1-n1nnnc1SC/C(O)=C(\C#N)c1nc2ccccc2[nH]1	none
Nc1nc2ccc(Cl)cc2c2nc(-c3ccco3)nn12	AHR act 107 (no result: STAT3 act, KLK5 inh, FXIIa inh 1536, thrombin 1536, FXIa inh 1536) | AHR act cf 248 | PXR act counter 34
Cc1cc(-c2ccccc2)nc(N/N=C/c2ccccc2)n1	none (no result: STAT3 act, KLK5 inh, FXIIa inh 1536, thrombin 1536, FXIa inh 1536)
Cc1ccsc1/C=N/n1c(-c2ccncc2)n[nH]c1=S	none
C=CCOc1c(CNc2ccc(S(N)(=O)=O)cc2)cccc1OC	none
Cc1ccc2c(c1)[nH]c1c(=O)n(CCN3CCCCC3)cnc12	AHR act 94 | AHR act cf 105 | PXR act counter 76
Cc1cc(SCC(=O)c2cccs2)nc2ccccc12	AHR act 98.7 | AHR act cf 103.3 | PXR act counter 154.9
COc1cccc(OC)c1C(=O)Nc1sc2c(c1C(N)=O)CCN(Cc1ccccc1)C2	AHR act 129 (no result: STAT3 act, KLK5 inh, FXIIa inh 1536, thrombin 1536, FXIa inh 1536) | AHR act cf 85 | PXR act counter 59
O=C(O)C1CCN(C(=O)c2cccc3ccccc23)CC1	none (no result: STAT3 act, KLK5 inh, FXIIa inh 1536, thrombin 1536, FXIa inh 1536)
N#C/C(=C\c1cn(CCOc2ccccc2)c2ccccc12)C(=O)NCc1cccs1	none
O=C(Nc1cccc2nsnc12)c1ccc2c(c1)OCO2	AHR act 118.3 | AHR act cf 127.0 | PXR act counter 29.9
Brc1ccc(-c2nc(-c3ccncc3)no2)o1	none
COc1ccc(OC)c(C(=O)NC(CC(N)=O)c2ccc(N3CCC(Cc4ccccc4)CC3)c([N+](=O)[O-])c2)c1 (stereo unspecified)	none (no result: STAT3 act, KLK5 inh, FXIIa inh 1536, thrombin 1536, FXIa inh 1536)
O=C(N/N=C/c1ccoc1)c1cccc(OC(F)(F)C(F)F)c1	none (no result: STAT3 act, KLK5 inh, FXIIa inh 1536, thrombin 1536, FXIa inh 1536)
CCN(CC)S(=O)(=O)c1cc(NC(=O)c2ccc(-n3cncn3)c([N+](=O)[O-])c2)ccc1C	none (no result: STAT3 act, KLK5 inh, FXIIa inh 1536, thrombin 1536, FXIa inh 1536)
N#C/C(=C(/O)c1ccc(Cl)cc1)c1nc2ccccc2[nH]1	none (no result: STAT3 act, KLK5 inh, FXIIa inh 1536, thrombin 1536, FXIa inh 1536)
CCCc1nc2oc3ccccc3c(=O)c2c(=O)n1-c1ccc(C)cc1	AHR act 80.7 (no result: STAT3 act) | AHR act cf 76.0 | PXR act counter 67.8
COc1cc2c(cc1NC(=S)NC(=O)/C=C/c1ccc(OC)c(OC)c1)oc1ccccc12	none (no result: AHR act)
Cc1cccc2c1ncc1c(=O)n(-c3ccccc3)[nH]c12	AHR act 136 (no result: STAT3 act, KLK5 inh, FXIIa inh 1536, thrombin 1536, FXIa inh 1536) | AHR act cf 129 | PXR act counter 32
CCN(CC)S(=O)(=O)c1ccc(N2CCCC2)c(NC(=O)c2nn(C)c(=O)c3ccccc23)c1	none (no result: STAT3 act, KLK5 inh, FXIIa inh 1536, thrombin 1536, FXIa inh 1536)
CCSc1nc2c(cnn2-c2ccccc2)c(=O)n1N	none (no result: STAT3 act)
CCc1ccc(NC(=O)c2sccc2-n2cccc2)cc1	AHR act 102 | AHR act cf 141 | PXR act counter 41
COc1ccc(/C=N/NC(=O)c2ccn[nH]2)cc1COc1ccc(Cl)cc1	AHR act 87 | AHR act cf inactive | PXR act counter 11
Nc1nnnn1/N=C/c1ccccc1OCc1ccc(Cl)cc1	none
Nc1ncnc(Nc2cc(Cl)cc(Cl)c2)c1[N+](=O)[O-]	none
COC(=O)c1nn(-c2ccccc2)c(=O)cc1Oc1ccccc1	none
O=C1C(Cl)=C(NCC2CCCO2)C(=O)N1CCc1ccccc1 (stereo unspecified)	AHR act 92 | AHR act cf 91 | PXR act counter 65
COc1cc(NC(=O)c2ccccc2)c(OC)cc1NC(C)=O	AHR act 86 | AHR act cf 113 | PXR act counter 11
CCN(Cc1ccccc1)C(=O)CSc1ccccc1C(=O)O	none
Cc1nonc1OCCNCCNc1ccccc1[N+](=O)[O-]	none
Cc1c2ccccc2nc2c(F)c(N(C)C)c(F)c(F)c12	AHR act 122 | AHR act cf inactive | PXR act counter 46
Cc1cc(=O)oc2cc(OCCc3ccccc3)ccc12	AHR act 81 (no result: STAT3 act, KLK5 inh, FXIIa inh 1536, thrombin 1536, FXIa inh 1536) | AHR act cf 140 | PXR act counter 21
C=C1/C=C(\C)[C@](C)(O)C[C@H](O)CC(=O)[C@H](O)[C@@H](O)[C@H](C)C[C@H](C)OC(=O)/C(C)=C/CC/C=C/[C@@H]2O[C@H]2C[C@H](C)C1	none (no result: STAT3 act, KLK5 inh, FXIIa inh 1536, thrombin 1536, FXIa inh 1536)
CC(C)Oc1cccc(-c2cc(C(=O)NN3CCOCC3)c3ccccc3n2)c1	none (no result: STAT3 act, KLK5 inh, FXIIa inh 1536, thrombin 1536, FXIa inh 1536)
N#Cc1c(SCC(N)=O)nsc1SCc1ccccc1Cl	AHR act 101.2 | AHR act cf 83.0 | PXR act counter 22.4
CN1CCN(C2=C(Cl)C(=O)N(CCc3ccccc3)C2=O)CC1	none
CC(C)Sc1nnc(NC(=O)c2ccc3c(c2)OCO3)s1	AHR act 110.3 (no result: STAT3 act, KLK5 inh, FXIIa inh 1536, thrombin 1536, FXIa inh 1536) | AHR act cf inactive | PXR act counter 27.2
COc1ccccc1CC(=O)Nc1cc(OC)c(NC(=O)c2ccccc2)cc1OC	none (no result: STAT3 act, KLK5 inh, FXIIa inh 1536, thrombin 1536, FXIa inh 1536)
Cc1cc(C)cc(C(=O)Nc2ccc(N3CCN(C(=O)c4ccco4)CC3)cc2)c1	none (no result: STAT3 act, KLK5 inh, FXIIa inh 1536, thrombin 1536, FXIa inh 1536)
CCN1CCCC1CNC1=NCCCCC1 (stereo unspecified)	none
CCCN(CCC)CCNC(=O)c1cc2c(=O)n(C)c3ccccc3c2n1C	AHR act 98 | AHR act cf 91 | PXR act counter 42
CC(C)(C)c1cnnn1-c1ccc(/C=N/Nc2ccc([N+](=O)[O-])cc2)cc1	AHR act 83 | AHR act cf 55 | PXR act counter 35
CCOc1ccccc1NC(=O)c1ccc2nccnc2c1	AHR act 83 | AHR act cf 109
O=c1c2ccccc2[nH]c(=S)n1CCC1=CCCCC1	AHR act 113 | AHR act cf 125 | PXR act counter 24
C=CCOC(=O)c1[nH]c2c(c1C)C(=O)CC(c1ccco1)C2 (stereo unspecified)	AHR act 103 | AHR act cf inactive | PXR act counter 195
